From ChEMBL document CHEMBL4020840, “Synthesis and Biological Evaluation of Selenium-Containing 4-Anilinoquinazoline Derivatives as Novel Antimitotic Agents” (J Med Chem, 2018) come the findings set out here.

Format in all cases: functional, cell-based
One experiment deals with A549. Nature of the experiment: Growth inhibition of human A549 cells after 48 hrs by MTT assay. The settings on record: A549, 48 h. (Tetrazolium dyes change colour on reduction, which living cells bring about.)
The next experiment relates to HCT-116. Nature of the experiment: Growth inhibition of human HCT116 cells after 48 hrs by MTT assay. The settings on record: HCT-116, 48 h. Summed up: (§1)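 MTT assay: log-phase cells plated at 5 × 10³/well for 24 h, then exposed to a range of test concentrations for 48 h. MTT (5 mg/mL) added for 4 h, formazan dissolved in DMSO, absorbance read at 570 nm. IC50 is the concentration giving 50% growth inhibition, from dose-response curves; at least three independent experiments, mean ± SE.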

In another experiment the test system is HepG2. The experiment in a line: Growth inhibition of human HepG2 cells after 48 hrs by MTT assay. The note with it: HepG2, 48 h. Summed up:
as §1

The test system of the next experiment is MDA-MB-231. Nature of the experiment: Growth inhibition of human MDA-MB-231 cells after 48 hrs by MTT assay. The settings on record: MDA-MB-231, 48 h. Summed up: as §1
The subject of another experiment is LoVo. Nature of the experiment: Growth inhibition of human LoVo cells after 48 hrs by MTT assay. Summed up:
as §1

Another experiment has as its system RKO. Nature of the experiment: Growth inhibition of human RKO cells after 48 hrs by MTT assay. Summed up: as §1

As usually defined, the IC50 is the concentration that gives 50% inhibition. Low readings indicate greater potency in that assay, high ones weaker potency in that assay. Regarding `Cc1nc(N(C)c2ccc([Se]C#N)c(Cl)c2)c2ccccc2n1`, the IC50 was 7 nM in the experiment on A549; 12 nM in the experiment on HCT-116; 12 nM in the experiment with HepG2; 9 nM with MDA-MB-231; 12 nM in the experiment with LoVo; 11 nM in the experiment on RKO.

Turning to `C[Se]c1ccc(N(C)c2nc(C)nc3ccccc23)cc1C`, the IC50 with A549 worked out at 2 nM; in the experiment on HCT-116 it was 3 nM; in the experiment with HepG2, 6 nM; in the experiment on MDA-MB-231 it was 7 nM; in the experiment with LoVo it was 9 nM; in the experiment with RKO, 8 nM.

For the molecule `Cc1nc(N(C)c2ccc(OCC[Se]C#N)cc2)c2ccccc2n1`, the IC50 with A549 was 893 nM; with HCT-116, 2290 nM; in the experiment with HepG2, 1680 nM; in the experiment on MDA-MB-231, 317 nM; in the experiment on LoVo it was 547 nM; in the experiment on RKO, 652 nM.

Regarding `COc1ccc(N(C)c2nc(C)nc3ccccc23)cc1OCC[Se]C#N`, the IC50 stood at 13 nM with A549; 18 nM in the experiment on HCT-116; 14 nM with HepG2; 13 nM with MDA-MB-231; 19 nM in the experiment with LoVo; 27 nM in the experiment with RKO.

Take `C[Se]c1ccc(N(C)c2nc(C3CC3)nc3ccccc23)cc1`: the IC50 in the experiment on A549 was found to be 13 nM; in the experiment on HCT-116, 15 nM; with HepG2, 32 nM; in the experiment on MDA-MB-231 it was 18 nM; in the experiment with LoVo it was 11 nM; in the experiment with RKO, 21 nM.

On to `CN(c1ccc([Se]C#N)cc1)c1nc(C2CC2)nc2ccccc12`, for which the IC50 was found to be 12 nM with A549; 62 nM in the experiment on HCT-116; 41 nM with HepG2; 29 nM in the experiment with MDA-MB-231; 11 nM in the experiment with LoVo; 51 nM in the experiment on RKO.

On to `[2H]C([2H])([2H])c1nc(N(C)c2ccc([Se]C#N)cc2)c2ccccc2n1`, for which the IC50 in the experiment with A549 stood at 7 nM; in the experiment with HCT-116, 10 nM; in the experiment on HepG2, 21 nM; in the experiment with MDA-MB-231 it was 11 nM; with LoVo it was 14 nM; in the experiment on RKO it was 11 nM.

`COc1ccc(N(C)c2nc(C)nc3ccccc23)cc1[Se]C#N`: the IC50 was determined as 49 nM with A549; 34 nM with HCT-116; 59 nM in the experiment on HepG2; 52 nM in the experiment on MDA-MB-231; 73 nM in the experiment with LoVo; 47 nM in the experiment on RKO.

For `COc1ccc(N(C)c2nc(C)nc3ccccc23)cc1OCCCCC[Se]C#N`, the IC50 in the experiment with A549 came to 2440 nM; with HCT-116, 256 nM; in the experiment on HepG2, 5210 nM; with MDA-MB-231, 4410 nM; in the experiment with LoVo, 5210 nM; in the experiment on RKO it was 3560 nM.

In the case of `COc1ccc(N(C)c2nc(C)nc3ccccc23)cc1OCCN`, the IC50 was 122 nM in the experiment on A549; 198 nM with HCT-116; 343 nM in the experiment on HepG2; 682 nM in the experiment on MDA-MB-231; 421 nM in the experiment with LoVo; 343 nM in the experiment on RKO.

Take `[2H]C([2H])([2H])c1nc(N(C)c2ccc([Se]C)cc2)c2ccccc2n1`: the IC50 in the experiment on A549 was 3 nM; in the experiment on HCT-116, 3 nM; with HepG2 it was 5 nM; in the experiment on MDA-MB-231, 9 nM; with LoVo it was 5 nM; in the experiment with RKO, 8 nM.

`C[Se]c1ccc(N(C)c2nc(C)nc3ccccc23)cc1Cl`: the IC50 came out at 2 nM in the experiment with A549; 5 nM in the experiment on HCT-116; 4 nM with HepG2; 7 nM with MDA-MB-231; 3 nM in the experiment with LoVo; 4 nM in the experiment with RKO.

With `COc1ccc(N(C)c2nc(C)nc3ccccc23)cc1[Se]C`, the IC50 stood at 11 nM with A549; 28 nM in the experiment with HCT-116; 17 nM with HepG2; 10 nM in the experiment on MDA-MB-231; 3 nM in the experiment with LoVo; 11 nM in the experiment with RKO.

Take `COc1ccc(N(C)c2nc(C)nc3ccccc23)cc1OCCCC[Se]C#N`: the IC50 in the experiment on A549 was determined as 1200 nM; with HCT-116, 512 nM; in the experiment on HepG2, 6460 nM; with MDA-MB-231, 1350 nM; in the experiment on LoVo it was 882 nM; in the experiment with RKO, 1360 nM.

`Cc1nc(N(C)c2ccc([Se]C#N)c(F)c2)c2ccccc2n1`: the IC50 with A549 amounted to 4 nM; with HCT-116, 20 nM; with HepG2, 37 nM; in the experiment with MDA-MB-231, 6 nM; with LoVo, 13 nM; in the experiment with RKO, 8 nM.

On to `COc1ccc(N(C)c2nc(C)nc3ccccc23)cc1OCCC[Se]C#N`, for which the IC50 is 382 nM with A549; 852 nM in the experiment with HCT-116; 1040 nM in the experiment with HepG2; 815 nM in the experiment on MDA-MB-231; 921 nM in the experiment on LoVo; 799 nM in the experiment on RKO.

For `COc1ccc(N(C)c2nc(C)nc3ccccc23)cc1C(=O)OCC[Se]C#N`, the IC50 in the experiment on A549 was determined as 353 nM; with HCT-116, 951 nM; in the experiment with HepG2 it was 890 nM; with MDA-MB-231 it was 1480 nM; in the experiment with LoVo, 2960 nM; in the experiment on RKO it was 2390 nM.

Take `COc1ccc(N(C)c2nc(C)nc3ccccc23)cc1C(=O)OCCCC[Se]C#N`: the IC50 was 155 nM in the experiment on A549; 662 nM with HCT-116; 975 nM with HepG2; 554 nM in the experiment with MDA-MB-231; 1080 nM in the experiment on LoVo; 1020 nM in the experiment on RKO.

As to `COc1ccc(N(C)c2nc(C)nc3ccccc23)cc1C(=O)OCCCCC[Se]C#N`, the IC50 with A549 came to 592 nM; in the experiment on HCT-116, 551 nM; with HepG2 it was 667 nM; in the experiment on MDA-MB-231, 851 nM; in the experiment with LoVo, 714 nM; in the experiment on RKO, 356 nM.

In the case of `COc1ccc(N(C)c2nc(C)nc3ccccc23)cc1OCCCCCC[Se]C#N`, the IC50 with A549 worked out at 5520 nM; in the experiment on HCT-116, 6180 nM; with HepG2, 4890 nM; in the experiment with MDA-MB-231, 3550 nM; with LoVo, 8580 nM; in the experiment on RKO, 1540 nM.

Turning to `COc1ccc(N(C)c2nc(C)nc3ccccc23)cc1C(=O)OCCCCCC[Se]C#N`, the IC50 in the experiment with A549 is 488 nM; with HCT-116, 1990 nM; in the experiment with HepG2, 2650 nM; with MDA-MB-231, 2210 nM; in the experiment on LoVo it was 1050 nM; in the experiment with RKO, 1990 nM.

For `COc1ccc(N(C)c2nc(C)nc3ccccc23)cc1C[Se]C#N`, the IC50 in the experiment on A549 stood at 98 nM; in the experiment on HCT-116, 113 nM; in the experiment on HepG2, 1110 nM; in the experiment on MDA-MB-231 it was 153 nM; in the experiment with LoVo it was 277 nM; in the experiment on RKO, 316 nM.

On to `COc1ccc(N(C)c2nc(C)nc3ccccc23)cc1C(=O)NCC[Se]C#N`, for which the IC50 with A549 is 187 nM; in the experiment on HCT-116, 313 nM; with HepG2, 179 nM; with MDA-MB-231, 1250 nM; in the experiment with LoVo it was 561 nM; in the experiment on RKO, 1170 nM.

In the case of `COc1ccc(N(C)c2nc(C)nc3ccccc23)cc1C(=O)OCCC[Se]C#N`, the IC50 in the experiment with A549 was determined as 250 nM; with HCT-116, 720 nM; in the experiment on HepG2, 340 nM; in the experiment on MDA-MB-231, 1180 nM; in the experiment with LoVo, 854 nM; with RKO, 1140 nM.

As for `Cc1nc(N(C)c2ccc([Se]C#N)c(C)c2)c2ccccc2n1`, the IC50 with A549 amounted to 8 nM; with HCT-116 it was 13 nM; in the experiment on HepG2, 9 nM; in the experiment with MDA-MB-231, 16 nM; in the experiment with LoVo, 19 nM; with RKO, 17 nM.
